Test results as given in ChEMBL document CHEMBL4725468, “Identification of 3,5-Dimethylisoxazole Derivatives as BRD4 Inhibitors for the Treatment of Colorectal Cancer” (ACS Med Chem Lett, 2020).
Activity calls are given as the source filed them. The calls are words filed in the database; no cut-off is given here.

Legend:
[1] = tested on: HCT-116; experiment: Antiproliferation activity against human HCT116 cells assessed as reduction in cell viability at 2 uM incubated for 48 hrs by MTT assay relative to control; format: functional
How it was run: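 HCT116 colon cancer cells screened at a single 2.0 μM concentration. Read-out is percent growth inhibition.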

[2] = tested on: MIA PaCa-2; experiment: Antiproliferation activity against human MIAPaCa2 cells assessed as reduction in cell viability at 2.5 uM incubated for 48 hrs by MTT assay relative to control; format: functional
How it was run: (§1)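 Single-concentration screen at 2.5 μM against BxPc3 and Mia-capa2 pancreatic cancer cells. Read-out is percent growth inhibition.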

[3] = target: Bromodomain-containing protein 4 (Homo sapiens, UniProt O60885); experiment: Inhibition of BRD4 bromodomain1 (unknown origin) using peptide histone H4 (SGRGACKGGACKGLGAC-KGGAACKRHGSGSK-biotin) as substrate incubated for 15 mins followed by substrate addition measured after 1 hr by alphascreen assay
[4] = tested on: BXPC-3; experiment: Antiproliferation activity against human BxPC3 cells assessed as reduction in cell viability at 2.5 uM incubated for 48 hrs by MTT assay relative to control; format: functional; how it was run: as §1
[5] = tested on: HCT-116; experiment: Induction of apoptosis in human HCT116 cells assessed as upregulation of HEXIM1 protein expression at 1 uM incubated for 48 hrs by western blot analysis; format: functional, cell-based
How it was run: (§2)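 HCT116 cells treated at 1 μM for 48 h. Bcl-2, HEXIM1, BRD4 and c-Myc protein levels were measured by western blot.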

[6] = tested on: CT26; experiment: Anticancer activity against mouse CT26 cells xenografted in C57BL/6 mouse assessed as decrease in c-myc expression at 20 mg/kg, ip administered for 14 days by hematoxylin staining based immunohistochemical analysis; settings: time 14.0 day
[7] = tested on: CT26; experiment: Anticancer activity against […] xenografted in C57BL/6 mouse assessed as cell morphological changes measured at 20 mg/kg, iv administered for 14 days by hematoxylin staining based immunohistochemical analysis; format: functional, organism-based; settings: time 14.0 day
[8] = tested on: CT26; experiment: Antitumor activity against […] xenografted in C57BL/6 mouse assessed as tumor suppression at 10 mg/kg, iv administered for 14 days and measured every two days relative to control; format: functional; settings: C57BL/6, CT26, iv, 336 h, time 14 day, read-out: GI
[9] = tested on: CT26; experiment: Antitumor activity against […] xenografted in C57BL/6 mouse assessed as tumor suppression at 5 mg/kg, iv administered for 14 days and measured every two days relative to control; format: functional; settings: C57BL/6, CT26, iv, 336 h, time 14 day, read-out: GI
[10] = Toxicity in C57BL/6 mouse xenografted with mouse CT26 cells assessed as body weight at 20 mg/kg, ip administered for 14 days and measured every two days; settings: in vivo, 336 h
[11] = tested on: HCT-116; experiment: Induction of cell cycle arrest in human HCT116 cells assessed as accumulation at G0/G1 phase at 0.16 uM incubated for 48 hrs by flow cytometry; format: functional, cell-based
How it was run: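 HCT116 cells exposed to 0.16 μM for 48 h. Cell cycle phase distribution was measured, including the G0/G1 fraction.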

[12] = tested on: CT26; experiment: Anticancer activity against mouse CT26 cells xenografted in C57BL/6 mouse assessed as decrease in […] expression at 20 mg/kg, ip administered for 14 days by hematoxylin staining based immunohistochemical analysis; settings: time 14.0 day
[13] = tested on: CT26; experiment: Antitumor activity against mouse CT26 cells xenografted in C57BL/6 mouse assessed as tumor suppression at 20 mg/kg, ip administered for 14 days and measured every two days relative to control; settings: C57BL/6, CT26, ip, 336 h, read-out: GI
[14] = tested on: HCT-116; experiment: Antiproliferation activity against human HCT116 cells assessed as reduction in cell viability incubated for 48 hrs by MTT assay; format: functional, cell-based; settings: HCT-116, 48 h
How it was run: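 HCT116 cells treated across a concentration gradient. IC50 was taken from dose–response curves, reported as mean ± SD of at least three independent experiments.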

[15] = tested on: HCT-116; experiment: Induction of apoptosis in human HCT116 cells assessed as upregulation of BRD4 expression at 1 uM incubated for 48 hrs by western blot analysis; format: functional, cell-based; how it was run: as §2
[16] = tested on: CT26; experiment: Anticancer activity against mouse CT26 cells xenografted in C57BL/6 mouse assessed as upregulation in HEXIM1 expression at 20 mg/kg, ip administered for 14 days by hematoxylin staining based immunohistochemical analysis; settings: time 14.0 day
[17] = tested on: HCT-116; experiment: Induction of apoptosis in human HCT116 cells assessed as decrease in Bcl2 protein expression level at 1 uM incubated for 48 hrs by western blot analysis; format: functional, cell-based; how it was run: as §2
[18] = tested on: HCT-116; experiment: Induction of apoptosis in human HCT116 cells assessed as activation of downstream effector Caspase 3 at 1 uM incubated for 48 hrs by western blot analysis; format: functional, cell-based
[19] = tested on: HCT-116; experiment: Antiproliferation activity against human HCT116 cells assessed as reduction in cell viability for 12 days by crystal violet staining based plate clone-forming analysis; format: functional; settings: dose microM 0.008-0.165, time 12.0 day
How it was run: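 Plate colony-formation assay in HCT116 cells with 12 days of compound exposure at several concentrations.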

[20] = tested on: HCT-116; experiment: Induction of apoptosis in human HCT116 cells assessed as downregulation of c-myc protein expression at 1 uM incubated for 48 hrs by western blot analysis; format: functional, cell-based; how it was run: as §2
[21] = tested on: CT26; experiment: Antitumor activity against […] xenografted in C57BL/6 mouse assessed as tumor suppression at 13.6 mg/kg, iv administered for 14 days and measured every two days relative to control; format: functional; settings: C57BL/6, CT26, iv, 336 h, time 14 day, read-out: GI

| Compound | Activity [1] [%] | Activity [2] [%] | IC50 [3] [nM] | Activity [4] [%] | IC50 [14] [nM] | also measured |
| --- | --- | --- | --- | --- | --- | --- |
| Cc1noc(C)c1-c1ccc2c(c1)C(c1ccccc1)N(Cc1cn(CCOCCOCCn3cc(CN4C(=O)Nc5ccc(-c6c(C)noc6C)cc5C4c4ccccc4)nn3)nn1)C(=O)N2 (stereo not drawn) | 60.5 | 63.2 | < 2.1 | 21.8 |  |  |
| Cc1noc(C)c1-c1ccc2c(c1)C(c1ccccc1)N(CCCCCN1C(=O)N(C)c3ccc(-c4c(C)noc4C)cc3C1c1ccccc1)C(=O)N2C (stereo not drawn) | 52 | 71.3 | 56 | 27.9 |  |  |
| Cc1noc(C)c1-c1ccc2c(c1)C(c1ccccc1)N(Cc1cn(CCOCCOCCOCCn3cc(CN4C(=O)N(C)c5ccc(-c6c(C)noc6C)cc5C4c4ccccc4)nn3)nn1)C(=O)N2C (stereo not drawn) | 83.6 | 68.4 | 7.7 | 61.3 | 162 | Activity [5]: Active; Activity [6]: Active; Activity [7]: Active; inhibition in vivo at 10 mg/kg [8]: 33.8%; inhibition in vivo at 5 mg/kg [9]: 68%; Activity [10]: Non-Toxic; Activity [11]: Active; Activity [12]: Active; inhibition in vivo at 20 mg/kg [13]: 56.1%; Activity [15]: Active; Activity [16]: Active; Activity [17]: Active; Activity [18]: Active; inhibition [19]: Dose-dependent effect; Activity [20]: Active; inhibition in vivo at 13.6 mg/kg [21]: 11.5% |
| Cc1noc(C)c1-c1ccc2c(c1)C(c1ccccc1)N(Cc1cn(CCn3cc(CN4C(=O)Nc5ccc(-c6c(C)noc6C)cc5C4c4ccccc4)nn3)nn1)C(=O)N2 (stereo not drawn) | 60.3 | 62.2 | < 2.1 | 53 |  |  |
| Cc1noc(C)c1-c1ccc2c(c1)C(c1ccccc1)N(Cc1cn(CCOCCn3cc(CN4C(=O)N(C)c5ccc(-c6c(C)noc6C)cc5C4c4ccccc4)nn3)nn1)C(=O)N2C (stereo not drawn) | 49.6 | 64 | 4.2 | 23.2 |  |  |
| Cc1noc(C)c1-c1ccc2c(c1)C(c1ccccc1)N(CCOCCOCCOCCN1C(=O)N(C)c3ccc(-c4c(C)noc4C)cc3C1c1ccccc1)C(=O)N2C (stereo not drawn) | 35.3 | 73.4 | 19 | 42.1 |  |  |
| Cc1sc2c(c1C)C(c1ccc(Cl)cc1)=N[C@@H](CC(=O)OC(C)(C)C)c1nnc(C)n1-2 | 23.2 | 56.2 |  | 9.1 | 4210 |  |
| Cc1noc(C)c1-c1ccc2c(c1)C(c1ccccc1)N(CCCCCCN1C(=O)N(C)c3ccc(-c4c(C)noc4C)cc3C1c1ccccc1)C(=O)N2C (stereo not drawn) | 59.7 | 70.9 | 42 | 44 | 1100 |  |
| Cc1noc(C)c1-c1ccc2c(c1)C(c1ccccc1)N(Cc1cn(CCOCCn3cc(CN4C(=O)Nc5ccc(-c6c(C)noc6C)cc5C4c4ccccc4)nn3)nn1)C(=O)N2 (stereo not drawn) | 55.6 | 54.4 | < 2.1 | 52.1 |  |  |
| Cc1noc(C)c1-c1ccc2c(c1)C(c1ccccc1)N(CCCCN1C(=O)N(C)c3ccc(-c4c(C)noc4C)cc3C1c1ccccc1)C(=O)N2C (stereo not drawn) | 59.3 | 68.2 | 13 | 46.4 |  |  |
| CCS(=O)(=O)Nc1ccc(Oc2ccc(F)cc2F)c(-c2cn(C)c(=O)c3[nH]ccc23)c1 [MIVEBRESIB] | 69.5 | 64.3 | 2.5 | 36.8 | 550 |  |
| Cc1noc(C)c1-c1ccc2c(c1)C(c1ccccc1)N(Cc1cn(CCOCCOCCOCCn3cc(CN4C(=O)Nc5ccc(-c6c(C)noc6C)cc5C4c4ccccc4)nn3)nn1)C(=O)N2 (stereo not drawn) | 60.4 | 66.4 | < 2.1 | 42.2 |  |  |
| Cc1noc(C)c1-c1ccc2c(c1)C(c1ccccc1)N(CCCCCCCCCCN1C(=O)N(C)c3ccc(-c4c(C)noc4C)cc3C1c1ccccc1)C(=O)N2C (stereo not drawn) | 48.8 | 65.2 |  | 45.2 |  |  |
| Cc1noc(C)c1-c1ccc2c(c1)C(c1ccccc1)N(CCOCCOCCN1C(=O)N(C)c3ccc(-c4c(C)noc4C)cc3C1c1ccccc1)C(=O)N2C (stereo not drawn) | 43.4 | 67.3 | 31 | 7.1 |  |  |
| Cc1noc(C)c1-c1ccc2c(c1)C(c1ccccc1)NC(=O)N2C (stereo not drawn) | 14 | 59.1 | 32 | 11.2 | 3340 | Activity [11]: Active; inhibition in vivo at 20 mg/kg [13]: 11.5%; Activity [17]: Active; inhibition [19]: Active; Activity [20]: Active |
| Cc1noc(C)c1-c1ccc2c(c1)C(c1ccccc1)N(Cc1cn(CCCCCCn3cc(CN4C(=O)Nc5ccc(-c6c(C)noc6C)cc5C4c4ccccc4)nn3)nn1)C(=O)N2 (stereo not drawn) | 60.1 | 57.2 | < 2.1 | 37.1 |  |  |
